Active and inactive are the calls of the source. The calls are words filed in the database; no cut-off is given here.
Legend:
Vibrio harveyi [1] = assay: Antimicrobial activity against wild type Vibrio harveyi BB120; assay type: functional
Summary of the method: (§1)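 Overnight AB-medium culture, OD600 adjusted to 0.4, diluted 1:100 into Luria-Marine broth and added to twofold compound dilutions in LM broth, 200 µl per well. Incubated 5 h at 30 °C with aeration under breathable seal; growth read as OD600. GIC50 = concentration reducing OD600 by 50%, from gradients in 2–3 independent experiments, 2–3 repeats each; highest concentration tested 1000 µM.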

[2] = Inhibition of quorum sensing regulated bioluminescence in wild type Vibrio harveyi BB120 after 5 hrs by luminescence assay
Summary of the method: (§2)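 Twofold compound dilutions in LM broth; OD600-adjusted (0.4) AB-grown overnight culture diluted 1:100 in Luria-Marine broth, 200 µl per well. Incubated 5 h at 30 °C with aeration; luminescence imaged by CCD camera. IC50 = concentration inhibiting luminescence by 50%, fitted from gradients in 2–3 independent experiments (2–3 repeats each); top concentration 1000 µM.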

Salmonella typhimurium [3] = assay: Antimicrobial activity against Salmonella Typhimurium ATCC 14028 assessed as effect on planktonic growth at 10 uM after 36 hrs by microtiter plate assay; assay type: functional, organism-based; settings: Salmonella enterica subsp. enterica serovar Typhimurium
Summary of the method: (§3)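 Overnight LB culture diluted 1:200 in TSB 1/20; 300 µl per well; compound serial dilutions made in EtOH, 3 µl added per well in triplicate; solvent-only controls in three- or fourfold. Incubated at 16 °C for at least 36 h with continuous shaking in Bioscreen reader; OD600 read every 15 min; growth curves compared with untreated controls.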

Salmonella typhimurium [4] = assay: Antimicrobial activity against Salmonella Typhimurium ATCC 14028 assessed as effect on planktonic growth at 1 uM after 36 hrs by microtiter plate assay; assay type: functional, organism-based; settings: Salmonella enterica subsp. enterica serovar Typhimurium; summary of the method: as §3
Salmonella typhimurium [5] = assay: Antimicrobial activity against Salmonella Typhimurium ATCC 14028 assessed as effect on planktonic growth at 250 uM after 36 hrs by microtiter plate assay; assay type: functional, organism-based; settings: Salmonella enterica subsp. enterica serovar Typhimurium; summary of the method: as §3
Salmonella typhimurium [6] = assay: Antimicrobial activity against Salmonella Typhimurium ATCC 14028 assessed as inhibition of biofilm formation after 48 hrs using crystal violet staining by microtiter plate assay; assay type: functional, organism-based, Salmonella enterica subsp. enterica serovar Typhimurium; settings: Salmonella enterica, ATCC 14028, 48 h
Summary of the method: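 Peg-lid biofilm assay: overnight LB culture diluted 1:100 into TSB 1/20, ca. 1×10⁶ cells added to twofold compound dilutions, 200 µl total per well. Static incubation 48 h at 16 °C; lid moved to fresh medium with compound after 24 h. IC50 from concentration gradients, 2–3 independent experiments, 2–3 repeats each.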

Salmonella typhimurium [7] = assay: Antimicrobial activity against Salmonella Typhimurium ATCC 14028 assessed as effect on planktonic growth at 100 uM after 36 hrs by microtiter plate assay; assay type: functional, organism-based; settings: Salmonella enterica subsp. enterica serovar Typhimurium; summary of the method: as §3
Vibrio harveyi [8] = assay: Inhibition of quorum sensing regulated bioluminescence in Vibrio harveyi BNL258 harboring hfq::Tn5lacZ mutant quorum sensing after 5 hrs by luminescence assay
Summary of the method: (§4)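 Twofold serial dilutions in Luria-Marine broth; overnight culture (grown in AB medium) adjusted to OD600 0.4, diluted 1:100 and added 1:1 to wells (200 µl total). Incubated 5 h at 30 °C with aeration under breathable seal. Luminescence read by CCD camera, OD600 also measured. Luminescence expressed as percentage of untreated control of the same strain.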

HeLa = assay: Cytotoxicity against human HeLa cells assessed as inhibition of cell proliferation after 4 days by coulter counter assay; assay type: cell-based; settings: 96 h
Summary of the method: (§5)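 Cells suspended at 300,000–500,000 cells/mL; 100 µL added to equal volume of compound dilution in 96-well plates. Incubated at 37 °C for 2 days (L1210, FM3A), 3 days (CEM) or 4 days (HeLa, OST). Cell number counted by Coulter counter; IC50 = concentration inhibiting proliferation by 50%.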

Vibrio harveyi [9] = assay: Inhibition of quorum sensing regulated bioluminescence in Vibrio harveyi JAF553 luxU H58A linked to Kan mutant quorum sensing after 5 hrs by luminescence assay; summary of the method: as §4
L1210 = assay: Cytotoxicity against mouse L1210 cells assessed as inhibition of cell proliferation after 2 days by coulter counter assay; assay type: cell-based; settings: L1210, 48 h; summary of the method: as §5
Vibrio harveyi [10] = assay: Inhibition of quorum sensing regulated bioluminescence in Vibrio harveyi JAF483 luxO D47A linked to Kan mutant quorum sensing after 5 hrs by luminescence assay; summary of the method: as §4
CCRF-CEM = assay: Cytotoxicity against human CEM cells assessed as inhibition of cell proliferation after 3 days by coulter counter assay; assay type: cell-based; settings: 72 h; summary of the method: as §5
OST = assay: Cytotoxicity against human thymidine kinase deficient OST cells assessed as inhibition of cell proliferation after 4 days by coulter counter assay; assay type: cell-based; settings: 96 h; summary of the method: as §5
FM3A = assay: Cytotoxicity against mouse FM3A cells assessed as inhibition of cell proliferation after 2 days by coulter counter assay; assay type: cell-based; settings: 48 h; summary of the method: as §5
Vibrio harveyi [11] = assay: Antimicrobial activity against wild type Vibrio harveyi BB120 at 1000 uM; assay type: functional, organism-based; summary of the method: as §1
[12] = Inhibition of quorum sensing regulated bioluminescence in wild type Vibrio harveyi BB120 at 1000 uM after 5 hrs by luminescence assay; summary of the method: as §2

| SMILES | IC50 [2] [µM] | GI50 (Vibrio harveyi [1]) [µM] | Activity (Salmonella typhimurium [3]) | Activity (Salmonella typhimurium [4]) | Activity (Salmonella typhimurium [5]) | IC50 (Salmonella typhimurium [6]) [µM] | Activity (Salmonella typhimurium [7]) | other results |
| --- | --- | --- | --- | --- | --- | --- | --- | --- |
| O=C1C=C/C(=C/Br)O1 | 4.07 | 15.7 |  |  |  |  |  |  |
| CCCCCCC1=C(Br)C(=O)OC1=O [BROMOHEXYLMALEIC ANHYDRIDE] | 10.6 | 208 |  |  | inactive | 65.9 | inactive | Activity (Vibrio harveyi [8]): Active; IC50 (HeLa): 156 µM; Activity (Vibrio harveyi [9]): Active; IC50 (L1210): 208 µM; Activity (Vibrio harveyi [10]): Active; IC50 (CCRF-CEM): 90 µM; IC50 (OST): 43 µM; IC50 (FM3A): 243 µM |
| CCCCCCC1=C/C(=C/Br)OC1=O |  |  |  |  |  | > 1000 |  |  |
| CCCCCC(Br)C1=C(Br)/C(=C/Br)OC1=O (stereo unspecified) | 5.21 | 7.27 | inactive | inactive | inactive | 3.23 | inactive |  |
| C=C1OC(=O)C(CCCCCC)=C1Br | 1.36 | 36.3 | inactive |  | Active | 19.4 | Active | Activity (Vibrio harveyi [8]): Active; IC50 (HeLa): 48 µM; Activity (Vibrio harveyi [9]): Active; IC50 (L1210): 8.5 µM; Activity (Vibrio harveyi [10]): Active; IC50 (CCRF-CEM): 7.5 µM; IC50 (OST): 2 µM; IC50 (FM3A): 16 µM |
| CC(=O)OC(C)C1=CC(=C(Br)Br)OC1=O (stereo unspecified) |  |  | inactive | inactive | inactive | 162 | inactive |  |
| CC(Br)C1=C(Br)/C(=C/Br)OC1=O (stereo unspecified) | 6.34 | 16.1 | inactive | inactive | Active | 4.5 | Active |  |
| CCCCCCC1=CC(=C(Br)Br)OC1=O | 84 | 197 |  |  |  | 160 |  |  |
| CCCCCCCCCCCCC1=C(Br)/C(=C/Br)OC1=O |  |  |  |  |  |  |  | GI50 (Vibrio harveyi [11]): inactive; IC50 [12]: Not Active |
| CCCCC1=C(Br)/C(=C/Br)OC1=O | 1.36 | 65.3 | inactive |  | Active | 23.1 | inactive |  |
| CCCCCCCCC1=C(Br)/C(=C/Br)OC1=O | 3.41 | 267 |  |  |  |  |  |  |

More lines, main results first:

| IC50 [2] [µM] | SMILES | GI50 (Vibrio harveyi [1]) [µM] | Activity (Salmonella typhimurium [3]) | Activity (Salmonella typhimurium [4]) | Activity (Salmonella typhimurium [5]) | IC50 (Salmonella typhimurium [6]) [µM] | Activity (Salmonella typhimurium [7]) | other results |
| --- | --- | --- | --- | --- | --- | --- | --- | --- |
| 26.6 | CCCCCCCCCCC1=C(Br)/C(=C/Br)OC1=O | > 300 |  |  |  |  |  |  |
| 0.774 | CC(Br)C1=CC(=C(Br)Br)OC1=O (stereo unspecified) | 3.07 | Active | inactive | Active | 1.17 | Active |  |
| 6.31 | CC(=O)OC(C)C1=C(Br)C(=C(Br)Br)OC1=O (stereo unspecified) | 25.4 | inactive | inactive | Active | 7.29 | inactive |  |
| 105 | CCC1=CC(=C(Br)Br)OC1=O | 325 | inactive |  | inactive | 200 | inactive |  |
| 1.18 | CCCC(Br)C1=C(Br)/C(=C/Br)OC1=O (stereo unspecified) | 4.04 | inactive | inactive | Active | 5.71 | Active |  |
| 18.9 | CCCCC1=CC(=C(Br)Br)OC1=O | 141 |  |  |  | 148 |  |  |
| 11.9 | CCCCCCC1=C(Br)/C(=C/Br)OC1=O | 34 | inactive |  | Active | 10.7 | inactive |  |
| 9.27 | CCC1=C(Br)/C(=C/Br)OC1=O | 10.8 | inactive |  | Active | 17.9 | inactive | IC50 (HeLa): 39 µM; IC50 (L1210): 284 µM; IC50 (CCRF-CEM): 208 µM; IC50 (OST): 6.3 µM; IC50 (FM3A): > 500 µM |
| 2.88 | O=C1C=CC(=C(Br)Br)O1 | 25.5 |  |  |  |  |  |  |
| 50.1 | CCCC(OC(C)=O)C1=C(Br)/C(=C/Br)OC1=O (stereo unspecified) | 147 | inactive | inactive | inactive | 132 | inactive |  |
| 2.71 | O=C1C=C(Br)/C(=C/Br)O1 | 3.16 |  |  |  |  |  |  |
| 97.8 | CCCCCCC1=CC(=O)OC1=O | 640 |  |  |  | > 1000 |  |  |
| 2.76 | CC(Br)C1=C(Br)C(=C(Br)Br)OC1=O (stereo unspecified) | 9.74 | inactive | inactive | inactive | 4.09 | inactive |  |
| 1.15 | CCC1=C(Br)C(=C(Br)Br)OC1=O | 2.26 | inactive |  |  | 57.5 | inactive |  |
| 0.2 | CCCC(Br)C1=CC(=C(Br)Br)OC1=O (stereo unspecified) | 1.07 | inactive | inactive | Active | 1.31 | Active |  |
| 14.4 | CCCCC1=C(Br)C(=C(Br)Br)OC1=O | 20.5 |  |  |  |  |  |  |

From ChEMBL document CHEMBL1250426, “Structure-activity relationship of brominated 3-alkyl-5-methylene-2(5H)-furanones and alkylmaleic anhydrides as inhibitors of Salmonella biofilm formation and quorum sensing regulated bioluminescence in Vibrio harveyi” (Bioorg Med Chem, 2010)
